# Compounds with a hit are over-represented: about 4.5% of the library has one in this group of screens.
# M18AAP inhibitor: PfM18AAP enzyme inhibition. AID 1822. recombinant PfM18AAP, H-Glu-NHMec fluorogenic cleavage. inhibition, % at 7.35 µM. 1.2% of 290,000 active;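 active = inhibition above the campaign mean inhibition over all tested compounds plus 3 SD, cut at about 28% in these data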;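 also: 0% = plate median of test compound wells and 100% = 2 mM ZnCl2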
# CHOP inhibitor: inhibitors of CHOP induction in ER stress response; CHO-K1 CHOP-promoter luciferase, tunicamycin-induced, 15-18 h; inhibition, % at 10 µM; 3.8% of 220,000 active;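 active = compounds that reduced the stress-induced luciferase reporter signal by more than about 70% of percent inhibition, limit read from the data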;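 also: 0% = tunicamycin plus vehicle and 100% = wells without tunicamycin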
# CHOP UPR activ: activators of apoptotic arm of unfolded protein response (CHOP); CHO-CHOP luciferase reporter, UPR activation, luminescence; percent of tunicamycin response over DMSO baseline; activation, % at 10 µM; 0.34% of 330,000 active; AID 449763;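 active = at 10 µM dose, activation of 40% or more, normalized to positive control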;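 also: 100% = tunicamycin at 10 µg/mL and 0% = DMSO alone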
#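 System: CHO-CHOP luciferase reporter cell line; amount: 500 cells/well; buffer or medium: F12 medium containing 10% fetal bovine serum; incubation: 6 h compound exposure at 37 °C after overnight seeding; measured by: luciferase luminescence after 10 min with Steady-Glo reagent; evaluation: % reporter activation, DMSO baseline versus tunicamycin full activation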
# UPR XBP1 act: activators of adaptive arm of unfolded protein response (XBP1); CHO-XBP1 luciferase reporter, IRE1-XBP1 UPR activation, luminescence; percent of tunicamycin response, DMSO as zero; activation, % at 20 µM; 0.33% of 330,000 active;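 active = versus positive control, 20 µM dose yields 30% or more activation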;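 also: 100% = tunicamycin at 10 µg/mL and 0% = DMSO only wells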
#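 Material – CHO cell line with stable XBP1 luciferase reporter · Buffer or medium – F12 plus 10% FBS · Compound – single point, 20 µM final compound, 1% DMSO · Schedule – 16-18 h cell attachment at 37 °C, then 6 h compound exposure · Signal – Steady-Glo luminescence read · Benchmarks – high control tunicamycin 10 µg/mL final, low control DMSO vehicle only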
# p97 inhibitor: blocks human p97 ATPase activity | recombinant p97 ATPase, Kinase-Glo ATP luminescence, 3 h | AID 1481 | P55072 | 0.42% of 220,000 active | inhibition, % at 8 µM; in the data active = inhibition above about 15%;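 also: 0% = DMSO vehicle and 100% = wells lacking enzyme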
# NS3 helicase inh: HCV NS3 helicase inhibition; NS3 helicase DNA unwinding, Cy5 molecular beacon fluorescence; inhibition, % at 10.9 µM; 0.56% of 290,000 active;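 active = inhibition above the mean of all tested compounds plus 3 SD, set per campaign, cut at about 35% in these data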;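 also: 0% = DMSO wells and 100% = thioflavine S control wells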
#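 Test system: hepatitis C virus NS3 helicase domain fragment enzyme. Also added: annealed dual-labelled DNA beacon duplex, ATP-started. Timing: 60 min unwinding reaction at 25 °C after ATP addition. Technique: Cy5 fluorescence. Measure: % inhibition of unwinding.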
# The depositor's hits bear a star; · = no result given.
SMILES,M18AAP inhibitor,CHOP inhibitor,CHOP UPR activ,UPR XBP1 act,p97 inhibitor,NS3 helicase inh
CCOc1ccc(NC(=O)/C(C#N)=C/c2ccc(N3CCCC3)c(C)c2)cc1,1,101*,·,·,4,8
CC/C(=C\C1CCCCC1)C(NP(=O)(c1ccccc1)c1ccccc1)c1ccccc1 (stereo unspecified),0,86*,1,5,0,6
O=S(=O)(c1cccc(C(F)(F)F)c1)N1CCN(CC(O)COCc2ccccc2)CC1 (stereo unspecified),·,·,-3,-2,·,·
O=C(Nc1ccncc1)c1c(F)c(F)c(F)c(F)c1F,-2,·,-2,-2,·,7
CC(=O)N1c2ccc(Cl)cc2C2C=CCC2C1c1cccc2ccccc12 (stereo unspecified),8,85*,·,·,4,-12
CN1CCN(S(=O)(=O)c2cccc(C(=O)N(Cc3ccccc3)c3ccccc3)c2)CC1,2,·,-1,7,·,-16
CCOC(=O)/C(N=Nc1c(Br)cc(Br)cc1Br)=C(\C)O,-7,85*,1,-1,-3,-2
COC(=O)c1c(NC(=O)COc2ccc(Cl)cc2)sc2c1CC(C)(C)NC2(C)C,1,·,12,43*,·,-82
CC(OC(=O)CSc1ccc(F)cc1)C(=O)NC1(C#N)CCCCC1 (stereo unspecified),1,·,-2,-2,·,-5
COc1cc(OC)cc(-c2nc3ccccc3c(=O)n2OC(=O)c2ccccc2C)c1,9,94*,0,22,4,-7
O=C(CSc1nnc(CNC(=O)c2cccs2)o1)NCC1CCCO1 (stereo unspecified),-8,-5,-2,0,-2,-26
Cc1cc(C)c(C(=O)NCC(=O)c2ccccc2)c(C)c1,·,·,1,-1,·,·
O=C1c2ccccc2NC(c2ccc(O)cc2)N1/N=C/c1ccc(O)cc1 (stereo unspecified),-6,6,0,0,3,-3
NC(=O)c1cn(-c2ccccc2)nc1-c1cc2ccccc2oc1=O,13,4,-3,2,5,3
CCCc1sc(N/N=C/c2ccccn2)nc1-c1ccc(F)cc1,-3,87*,20,7,-6,9
CCC(=O)OC1(C)C(=O)C2=COC(c3ccc(OC)cc3)=CC2=C(Br)C1=O (stereo unspecified),·,29,1,4,·,·
CC(=O)Nc1nc2cc([N+](=O)[O-])ccc2s1,·,·,1,0,·,·
CCOc1cc(-c2nc3ccccn3c2NCC2CCCO2)ccc1O (stereo unspecified),30*,11,-3,-2,1,-2
FC(F)(F)c1ccc(C2Nc3cccc4cccc(c34)N2)cc1,-12,87*,0,2,3,23
CCCCCN1CSC(=S)N(Cc2ccccc2)C1,-3,0,27,0,11,0
COc1ccc(Oc2nc3ccccc3n3cccc23)cc1,-6,7,0,-2,5,3
CCCn1c(O)c(C=Nc2ccccc2)sc1=S,3,87*,5,1,5,-3
Nc1ncnc(Sc2ccccc2)c1[N+](=O)[O-],-3,24,-2,-1,7,8
CC(C)(C)OC(=O)N1CCC(c2c(C(=O)N3CCN(C(=O)c4ccco4)CC3)cnn2-c2ccc(F)cc2F)CC1,-2,·,0,-3,·,-11
C=CCOc1cccc(C2C(C(=O)c3cc4ccccc4o3)=C(O)C(=O)N2c2cc(C)on2)c1 (stereo unspecified),11,·,1,-1,·,32
SMILES,M18AAP inhibitor,CHOP inhibitor,CHOP UPR activ,UPR XBP1 act,p97 inhibitor,NS3 helicase inh
O=C1C(Cc2ccccc2O)NC(=S)N1c1ccccc1 (stereo unspecified),3,-18,2,1,1,-5
COc1ccc(NS(=O)(=O)c2ccc3c(c2)Cc2ccccc2-3)cn1,1,95*,-3,-4,-3,-7
COc1ccc(Cc2nnc(NC(=O)c3ccc(C)cc3)s2)cc1OC,-1,·,1,-2,·,2
CCCn1cnc2c(c1=O)c1nc3ccccc3nc1n2CCC1=CCCCC1,-3,84*,·,·,2,1
COC(=O)c1cc(OC)nc(OC)c1,-1,8,-1,2,2,-2
COCCSc1ccccc1C(=O)NCc1ccco1,30*,54,-1,-4,6,-5
COc1ccc(N2CC(O)=C(c3nc(-c4ccc(F)cc4)cs3)C2=N)cc1,-7,10,-1,-4,-2,-9
Oc1cc(-c2ccccc2)c2ccccc2c1,10,101*,-1,-1,10,3
Cc1ccc(Oc2cc(NC(=O)CCCn3nc([N+](=O)[O-])cc3C)cc([N+](=O)[O-])c2)cc1,0,73*,2,0,-3,-10
CC1(C)OC(=O)C(=Cc2ccc(-c3ccc(S(N)(=O)=O)cc3)o2)C(=O)O1,13,100*,0,1,7,7
CCOc1ccccc1C(=O)Nc1nnc(C(C)C)s1,4,76*,3,9,-8,5
Cc1cccc(OCC(=O)N/N=C\c2cn(C)c3ccccc23)c1,-6,55,1,0,-4,-3
Cc1ccccc1OCC(O)CN(Cc1ccccc1O)C1CCCCC1 (stereo unspecified),-1,88*,1,-4,-3,-16
CCOc1cc(/C=N/Nc2nnc(C)n2N)ccc1O,25,·,0,4,·,-8
N#Cc1ccc(NC(=O)Nc2ccc(Cl)cc2)cc1,2,78*,18,3,4,2
C=CCN1C(=O)C(CC(=O)Nc2ccc(OC)cc2)SC1=Nc1ccc(S(N)(=O)=O)cc1 (stereo unspecified),8,1,-1,-3,4,3
COc1ccccc1N1C(=O)c2cccc3c(C(=O)O)ccc(c23)C1=O,-3,30,-1,-1,-1,-12
C[C@H]1COC(=O)[C@@H](Cc2ccc(F)cc2)C/C=C\C[C@@H](CC(=O)N[C@@H](CO)Cc2ccccc2)C(=O)N1,·,·,1,-1,·,·
Cc1ccc(-c2nc(SCC(N)=O)c(C#N)c3c2CCCC3)cc1,-1,83*,2,-2,0,-7
CCOc1ccc(NC(=O)c2cn(CC(C)C)c(=O)c3c2c2ccccc2n3C)cc1,7,90*,1,7,4,-8
Cc1ccc(-c2nn(-c3ccccc3)cc2/C=N/n2c(-c3ccncc3)n[nH]c2=S)cc1,5,89*,6,3,2,4
COc1cc(C(=O)NCC(=O)N2CCN(S(=O)(=O)c3cc(C)ccc3C)CC2)cc(OC)c1OC,0,·,0,1,·,3
C=CS(=O)(=O)c1sc(Cl)c(N2CCOCC2)c1[N+](=O)[O-],1,104*,·,·,5,14
